The source made the active and inactive calls. The rule behind the calls is not given here.
How the values were obtained:
Format in all cases: functional, organism-based
Staphylococcus aureus [1] = assay: Induction of VraSR-dependent tcaA gene expression in Staphylococcus aureus N315 at 10 ug/mL after 30 mins by Northern blot analysis
Procedure, shortened: (§1)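 Total RNA, 10 µg per sample, was separated on a 1.5% agarose–20 mM guanidine thiocyanate gel in 1x TBE, then Northern blotted.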

Staphylococcus aureus [2] = assay: Induction of VraSR-dependent tcaA gene expression in Staphylococcus aureus N315 at 16 ug/mL after 30 mins by Northern blot analysis; procedure, shortened: as §1
Staphylococcus aureus [3] = assay: Induction of VraSR-dependent tcaA gene expression in Staphylococcus aureus KVR expressing N315 delta-vraSr mutant at 10 ug/mL after 30 mins by Northern blot analysis; procedure, shortened: as §1
Staphylococcus aureus [4] = assay: Induction of VraSR-dependent tcaA gene expression in Staphylococcus aureus KVR expressing N315 delta-vraSr mutant at 2 ug/mL after 30 mins by Northern blot analysis; procedure, shortened: as §1

| SMILES | Activity (Staphylococcus aureus [1]) | Activity (Staphylococcus aureus [2]) | Activity (Staphylococcus aureus [3]) | Activity (Staphylococcus aureus [4]) |
| --- | --- | --- | --- | --- |
| Cc1onc(-c2ccccc2)c1C(=O)N[C@@H]1C(=O)N2[C@@H]1SC(C)(C)[C@@H]2C(=O)O | Active | Active | inactive | inactive |
| CN[C@H](CC(C)C)C(=O)N[C@H]1C(=O)N[C@@H](CC(N)=O)C(=O)N[C@H]2C(=O)N[C@H]3C(=O)N[C@H](C(=O)N[C@H](C(=O)O)c4cc(O)cc(O)c4-c4cc3ccc4O)[C@H](O)c3ccc(c(Cl)c3)Oc3cc2cc(c3O[C@@H]2O[C@H](CO)[C@@H](O)[C@H](O)[C@H]2O[C@H]2C[C@](C)(N)[C@H](O)[C@H](C)O2)Oc2ccc(cc2Cl)[C@H]1O | Active | Active | inactive | inactive |

Source: ChEMBL document CHEMBL1137645, “Functional characterization of TcaA: minimal requirement for teicoplanin susceptibility and role in Caenorhabditis elegans virulence” (2007)
